Reference: PMC10009879 (RSC Advances, 2023)
Converted amounts (≈) assume the structure as drawn. Blank lines part the entries; values can stand above or below the molecule they belong to.

Columns and labels:
α-glucosidase [1] = conditions: cited from earlier work
α-glucosidase [2] = assay: α-Glucosidase inhibition type and inhibition constants by Lineweaver–Burk plots; type: biochemical, Saccharomyces cerevisiae
Procedure, shortened: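 Yeast (Saccharomyces cerevisiae) α-glucosidase with 4-nitrophenyl […]-D-glucopyranoside (pNPG) as substrate. The test compound was run at 0, 1.98, 3.97 and 7.93 μM, each in three replicates. Inhibition type was assigned from Lineweaver–Burk plots using a modified published method. Ki (free enzyme) and K′i (enzyme–substrate complex) were derived from the same data.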

α-glucosidase [3] = assay: Screening of α-glucosidase inhibitory activity; type: biochemical, Saccharomyces cerevisiae; conditions: times better than acarbose
α-glucosidase [4] = conditions: previous study; ref Zhang et al., 23; cited from earlier work
[5] = test system: mice fed a high fat and high sucrose diet; conditions: cited from earlier work
[6] = test system: STZ-induced diabetic rats; conditions: cited from earlier work
yeast α-glucosidase = conditions: in vitro; cited from earlier work

SMILES: O=c1c(O)c(-c2ccc(O)cc2)oc2cc(O)cc(O)c12 [Compound 3, kaempferol]
α-glucosidase inhibition (α-glucosidase [1]): ~95.1%

type of α-glucosidase inhibition (α-glucosidase [2]; Lineweaver–Burk plots, 0, 1.98, 3.97, 7.93 μM): mixed mode inhibitor
Ki (α-glucosidase [2]; read-out: inhibition constant binding with the free enzyme (Ki), secondary plot): 5.58 ± 0.35 µM
inhibition constant binding with the enzyme–substrate complex (K′i) (α-glucosidase [2]; secondary plot): 10.33 ± 0.85 µM
α-glucosidase inhibition relative to the standard drug acarbose (α-glucosidase [3]): thirty-seven times better
SMILES: O=c1c(O)c(-c2ccc(O)c(O)c2)oc2c(Br)c(O)cc(O)c12 [Compound 5a, 8-Bromoquercetin]

SMILES: C[C@@H]1O[C@@H](Oc2c(-c3ccc(O)c(O)c3)oc3cc(O)cc(O)c3c2=O)[C@H](O)[C@H](O)[C@H]1O [Compound 6, quercitrin]
IC50 α-glucosidase inhibition (α-glucosidase [4]): 215 ± 4 µg/mL (≈ 480 µM)

SMILES: O=c1c(O)c(-c2cc(O)c(O)c(O)c2)oc2cc(O)cc(O)c12 [myricetin]
effect on fasting blood glucose level [5]: cut down the fasting blood glucose level
effect on fasting blood glucose level [6]: cut down the fasting blood glucose level
IC50 yeast α-glucosidase (yeast α-glucosidase): 5 µg/mL (≈ 15.7 µM)
